Test results reported in the RNAGym collection of RNA variant scans (doi:10.1002/anie.201605470).

B1: Osa-1-4 twister ribozyme (parent)
chain: CCGCCUAACACUGCCAAUGCCGGUCCCAAGCCCGGAUAAAAGUGGAGGGGGCGG

Variants of: B1
Experiment: self-cleavage, relative activity (ratio to wild type); higher = more cleavage; co-transcriptional
Procedure, shortened: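 A DNA template for a 54-nucleotide Oryza sativa twister ribozyme was synthesised with 97 % wild-type base and 1 % of each other base at the 48 positions downstream of the cleavage site. It was transcribed in vitro for 2 h at 37 °C, allowing co-transcriptional self-cleavage, then reverse-transcribed with a template-switching oligonucleotide, PCR-amplified and deep-sequenced. Cleavage status was scored from reads with or without upstream sequence. Relative activity is fraction cleaved normalised to wild type.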

Compared with CCGCCUAACACUGCCAAUGCCGGUCCCAAGCCCGGAUAAAAGGGGUGGGGGCGG [A46U U43G], CCGCCUAACACUGCCAAUGCCGGACCCAAGCCCGGAUAAAAGUGGUGGGGGCGG [A46U U24A] is lower in self-cleavage: 0.07 for the first, 0.04 for the second.

Compared with CCGCCUAACACUGCCAAUGCCGGGCCCAAGCCCGGAUAAAAGUGGUGGGGGCGG [A46U U24G], CCGCCUAACACUGCCAAUGCCGGCCCCAAGCCCGGAUAAAAGUGGUGGGGGCGG [A46U U24C] is higher in self-cleavage: 0.01 for the first, 0.05 for the second.

CCGCCUAACACUGCCAAUGCCGGUCCCAAGGCCGGAUAAAAGUGGUGGGGGCGG [A46U C31G] and CCGCCUAACACUGCCAAUGCCGGUCCCAAGUCCGGAUAAAAGUGGUGGGGGCGG [A46U C31U] are the same in self-cleavage: 0.04 for the first, 0.04 for the second.

Compared with CCGCCUAACACUGCCAAUGCCGGUCCCAAGACCGGAUAAAAGUGGUGGGGGCGG [A46U C31A], CCGCCUAACACUGCCAAUGCCGGUCCCAAGCCCGGAUAAAAGUCGUGGGGGCGG [A46U G44C] is higher in self-cleavage: 0.02 for the first, 0.06 for the second.

CCGCCUAACACUGCCAAUGCCGGUCCCAAGCCCGGAUAAAAGUAGUGGGGGCGG [A46U G44A] and CCGCCUAACACUGCCAAUGCCGGUCCCAAGCCCGGAUAAAAGUUGUGGGGGCGG [A46U G44U] are the same in self-cleavage: 0.07 for the first, 0.07 for the second.

CCGCCUAACACUGCCAAUGCCGGUCCCAAGCCCUGAUAAAAGUGGUGGGGGCGG [A46U G34U] and CCGCCUAACACUGCCAAUGCCGGUCCCAAGCCCAGAUAAAAGUGGUGGGGGCGG [A46U G34A] are the same in self-cleavage: 0.06 for the first, 0.06 for the second.

First: CCGCCUAACACUGCCAAUGCCGGUCCCAAGCCCCGAUAAAAGUGGUGGGGGCGG [A46U G34C]
Second: CCGCCUAACACUGCCAAUGCCGGUGCCAAGCCCGGAUAAAAGUGGUGGGGGCGG [A46U C25G]
The self-cleavage of the first is higher: 0.07 for the first, 0.04 for the second.

First: CCGCCUAACACUGCCAAUGCCGGUUCCAAGCCCGGAUAAAAGUGGUGGGGGCGG [A46U C25U]
Second: CCGCCUAACACUGCCAAUGCCGGUACCAAGCCCGGAUAAAAGUGGUGGGGGCGG [A46U C25A]
The self-cleavage of the first is higher: 0.06 for the first, 0.03 for the second.

Compared with CCGCCUAACACUGCCAAUGCCGGUCCCAAGCCCGGAUAAAAGUGGUGGGCGCGG [A46U G50C], CCGCCUAACACUGCCAAUGCCGGUCCCAAGCCCGGAUAAAAGUGGUGGGUGCGG [A46U G50U] is higher in self-cleavage: 0.07 for the first, 0.09 for the second.

Compared with CCGCCUAACACUGCCAAUGCCGGUCCCAAGCCCGGAUAAAAGUGGUGGGAGCGG [A46U G50A], CCGCCUAACACUGCCAAUGCCGGUCCCAAGCCCGGAUAAAAGUGGUGGCGGCGG [A46U G49C] is lower in self-cleavage: 0.08 for the first, 0.04 for the second.

First: CCGCCUAACACUGCCAAUGCCGGUCCCAAGCCCGGAUAAAAGUGGUGGUGGCGG [A46U G49U]
Second: CCGCCUAACACUGCCAAUGCCGGUCCCAAGCCCGGAUAAAAGUGGUGGAGGCGG [A46U G49A]
The self-cleavage of the first is higher: 0.05 for the first, 0.04 for the second.

CCGCCUAACACUGCCAAUGCCGGUCCCAAGCCCGGAUAAAAGUGGUGGGGGCGC [A46U G54C] and CCGCCUAACACUGCCAAUGCCGGUCCCAAGCCCGGAUAAAAGUGGUGGGGGCGA [A46U G54A] are the same in self-cleavage: 0.08 for the first, 0.08 for the second.

Going from CCGCCUAACACUGCCAAUGCCGGUCCCAAGCCCGGAUAAAAGUGGUGGGGGCGU [A46U G54U] to CCGCCUAACACUGCCAAUGCCGGUCCCAAGCCCGGAUAAAAGUGGUGCGGGCGG [A46U G48C], the self-cleavage falls from 0.17 to 0.04.

CCGCCUAACACUGCCAAUGCCGGUCCCAAGCCCGGAUAAAAGUGGUGUGGGCGG [A46U G48U] and CCGCCUAACACUGCCAAUGCCGGUCCCAAGCCCGGAUAAAAGUGGUGAGGGCGG [A46U G48A] are the same in self-cleavage: 0.03 for the first, 0.03 for the second.

First: CCGCCUAACACUGCCAAUGCCGGUCCCAAGCCCGGAGAAAAGUGGUGGGGGCGG [A46U U37G]
Second: CCGCCUAACACUGCCAAUGCCGGUCCCAAGCCCGGACAAAAGUGGUGGGGGCGG [A46U U37C]
The self-cleavage of the first is higher: 0.11 for the first, 0.09 for the second.

Compared with CCGCCUAACACUGCCAAUGCCGGUCCCAAGCCCGGAAAAAAGUGGUGGGGGCGG [A46U U37A], CCGCCUAACACUGCCAAUGCCGGUCCCAAGCCCGGAUAAAAUUGGUGGGGGCGG [A46U G42U] is lower in self-cleavage: 0.05 for the first, 0.03 for the second.

Going from CCGCCUAACACUGCCAAUGCCGGUCCCAAGCCCGGAUAAAACUGGUGGGGGCGG [A46U G42C] to CCGCCUAACACUGCCAAUGCCGGUCCCAAGCCCGGAUAAAAAUGGUGGGGGCGG [A46U G42A], the self-cleavage rises from 0.06 to 0.08.

Compared with CCGCCUAACACUGCCAAUGCCGGUCCCAAGCCCGGAUAAAAGUGAUGGGGGCGG [A46U G45A], CCGCCUAACACUGCCAAUGCCGGUCCCAAGCCCGGAUAAAAGUGCUGGGGGCGG [A46U G45C] is lower in self-cleavage: 0.08 for the first, 0.04 for the second.

Going from CCGCCUAACACUGCCAAUGCCGGUCCCAAGCCCGGAUAAAAGUGUUGGGGGCGG [A46U G45U] to CCGCCUAACACUGCCAAUGCCGGUCCCAAGCGCGGAUAAAAGUGGUGGGGGCGG [A46U C32G], the self-cleavage rises from 0.03 to 0.05.

First: CCGCCUAACACUGCCAAUGCCGGUCCCAAGCACGGAUAAAAGUGGUGGGGGCGG [A46U C32A]
Second: CCGCCUAACACUGCCAAUGCCGGUCCCAAGCUCGGAUAAAAGUGGUGGGGGCGG [A46U C32U]
The self-cleavage of the first is lower: 0.03 for the first, 0.05 for the second.

Compared with CCGCCUAACACUGCCAAUGCCGGUCCCAAGCCCGGAUAAAAGUGGUGGGGGAGG [A46U C52A], CCGCCUAACACUGCCAAUGCCGGUCCCAAGCCCGGAUAAAAGUGGUGGGGGGGG [A46U C52G] is higher in self-cleavage: 0.1 for the first, 0.12 for the second.

Compared with CCGCCUAACACUGCCAAUGCCGGUCCCAAGCCCGGAUAAAAGUGGUGGGGGUGG [A46U C52U], CCGCCUAACACUGCCAAUGCCGGUCCCAAGCCCGGAUAAAAGUGGUGGGGGCAG [A46U G53A] is higher in self-cleavage: 0.09 for the first, 0.1 for the second.

First: CCGCCUAACACUGCCAAUGCCGGUCCCAAGCCCGGAUAAAAGUGGUGGGGGCUG [A46U G53U]
Second: CCGCCUAACACUGCCAAUGCCGGUCCCAAGCCCGGAUAAAAGUGGUGGGGGCCG [A46U G53C]
The self-cleavage of the first is higher: 0.09 for the first, 0.05 for the second.

First: CCGCCUAACACUCCCAAUGCCGGUCCCAAGCCCGGAUAAAAGUGGUGGGGGCGG [A46U G13C]
Second: CCGCCUAACACUACCAAUGCCGGUCCCAAGCCCGGAUAAAAGUGGUGGGGGCGG [A46U G13A]
The self-cleavage of the first is lower: 0.02 for the first, 0.03 for the second.

Variant CCGCCUAACACUUCCAAUGCCGGUCCCAAGCCCGGAUAAAAGUGGUGGGGGCGG [A46U G13U] has a self-cleavage of 0.01.
